Laboratory results: the M2OR odorant receptor database

How the values were obtained:
Settings in all cases: stereoisomer not certain
Or10j5 (Mus musculus) = target: T1, Or10j5 (Mus musculus) (UniProt Q62007)
T1 sequence (whole entry): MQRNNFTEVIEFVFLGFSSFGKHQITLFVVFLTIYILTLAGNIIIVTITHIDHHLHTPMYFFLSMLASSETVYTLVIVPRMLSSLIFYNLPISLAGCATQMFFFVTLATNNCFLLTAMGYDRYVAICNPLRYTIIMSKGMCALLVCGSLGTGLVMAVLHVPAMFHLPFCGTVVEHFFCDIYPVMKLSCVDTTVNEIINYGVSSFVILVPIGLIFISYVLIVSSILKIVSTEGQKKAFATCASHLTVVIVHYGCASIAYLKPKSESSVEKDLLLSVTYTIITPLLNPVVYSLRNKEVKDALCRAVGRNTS
How it was run: (§1)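 Transient luciferase assays in mammalian cell lines were common, though methods varied by source. The values come from published papers and their supplementary material, with extra details from the original authors when needed. Responsive refers to a measured signal the original authors judged statistically different from baseline, and non-responsive (inactive) to the remainder.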

Or2c1 (Mus musculus) = target: T2, Or2c1 (Mus musculus) (UniProt P23275)
T2 sequence (whole entry): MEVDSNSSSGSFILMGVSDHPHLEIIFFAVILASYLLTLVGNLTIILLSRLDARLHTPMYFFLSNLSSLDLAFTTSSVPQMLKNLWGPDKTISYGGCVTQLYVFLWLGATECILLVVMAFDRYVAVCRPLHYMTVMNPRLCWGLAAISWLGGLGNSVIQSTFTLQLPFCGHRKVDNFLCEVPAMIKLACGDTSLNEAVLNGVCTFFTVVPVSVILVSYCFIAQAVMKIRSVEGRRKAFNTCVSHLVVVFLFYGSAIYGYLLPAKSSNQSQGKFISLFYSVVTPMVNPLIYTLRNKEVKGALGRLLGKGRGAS
How it was run: as §1

Or5ar1 (Mus musculus) = target: T3, Or5ar1 (Mus musculus) (UniProt Q8VGS3)
T3 sequence (whole entry): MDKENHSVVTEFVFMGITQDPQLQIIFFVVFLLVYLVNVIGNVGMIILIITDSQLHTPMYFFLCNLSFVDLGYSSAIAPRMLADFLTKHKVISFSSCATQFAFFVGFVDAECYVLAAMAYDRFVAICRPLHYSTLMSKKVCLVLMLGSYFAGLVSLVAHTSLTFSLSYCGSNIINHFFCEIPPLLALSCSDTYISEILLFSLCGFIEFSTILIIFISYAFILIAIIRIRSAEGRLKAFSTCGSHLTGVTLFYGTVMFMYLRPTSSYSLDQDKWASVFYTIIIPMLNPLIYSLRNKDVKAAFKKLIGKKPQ
How it was run: as §1

Or1m1 (Mus musculus) = target: T4, Or1m1 (Mus musculus) (UniProt Q8VFM9)
T4 sequence (whole entry): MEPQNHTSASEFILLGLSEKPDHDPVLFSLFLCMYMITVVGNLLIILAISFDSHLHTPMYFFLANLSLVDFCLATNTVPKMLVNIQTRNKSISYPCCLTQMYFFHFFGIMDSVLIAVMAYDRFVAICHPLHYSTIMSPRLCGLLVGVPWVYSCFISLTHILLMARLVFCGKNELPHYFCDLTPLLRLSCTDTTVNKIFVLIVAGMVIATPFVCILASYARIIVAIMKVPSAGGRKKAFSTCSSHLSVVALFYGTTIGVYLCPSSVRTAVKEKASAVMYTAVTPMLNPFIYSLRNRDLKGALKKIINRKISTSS
How it was run: as §1
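Also: active if original authors judged signal statistically different from baseline.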

Compound	odorant receptor agonist call (Or10j5 (Mus musculus))	odorant receptor agonist call (Or2c1 (Mus musculus))	odorant receptor agonist call (Or5ar1 (Mus musculus))	odorant receptor agonist call (Or1m1 (Mus musculus))
CCCCCCCC(=O)[O-].[H+]	active	active	inactive	
CC(C)=CCCC(C)CCO (stereo not given)		inactive	inactive	inactive
O=C1CCOc2ccccc21		inactive	inactive	inactive
CCCCCCC(C)=O		inactive	inactive	inactive
CCCCCCCCS		active	inactive	inactive
CCC(=O)C(=O)CC		active	inactive	inactive
CCCCC(C)=O		inactive	inactive	inactive
CC(=O)OCc1ccccc1		inactive	inactive	inactive
CCCCCCCCCS		inactive	inactive	inactive
CCCCCCCCCCO		inactive	inactive	inactive
C=C(C)C1CCC(C)C(=O)C1 (stereo not given)		inactive	inactive	inactive
CC=CC(=O)C1=C(C)CCCC1(C)C			inactive	inactive
C=CCOC(=O)CCCCCC		inactive	inactive	inactive
CC(=O)Oc1ccccc1		inactive	inactive	inactive
CCOC(=O)C(C)C		inactive	inactive	inactive
O=C([O-])CCCCCCC(=O)[O-].[H+].[H+]	inactive		inactive	inactive
CC(=O)OCC=C(C)C		inactive	active	inactive
